According to ChEMBL document CHEMBL1821604, “Anticancer activity and cDNA microarray studies of a (RS)-1,2,3,5-tetrahydro-4,1-benzoxazepine-3-yl]-6-chloro-9H-purine, and an acyclic (RS)-O,N-acetalic 6-chloro-7H-purine” (Eur J Med Chem, 2011):

Key:
Assay type in all cases: functional
MCF7 [1] = assay: Down regulation of ZNF336 gene expression in human MCF7 cells at IC50 after 48 hrs by cDNA microarray technique relative to control
MCF7 [2] = assay: Down regulation of TSSK6 gene expression in human MCF7 cells at IC50 after 48 hrs by cDNA microarray technique relative to control
MCF7 [3] = assay: Down regulation of ENST00000295859 gene expression in human MCF7 cells at IC50 after 48 hrs by cDNA microarray technique relative to control
Method in brief: (§1)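 Cells (8 × 10⁶) were cultured in DMEM with 10% heat-inactivated FBS at 37 °C under 5% CO₂. They were exposed for 48 h to compound at its IC₅₀, with DMSO-treated parallel cultures as controls (final DMSO ≤0.1% v/v). Total RNA was isolated by trizol/chloroform phase separation, RNeasy column cleanup and on-column DNase, then quantified by OD260/OD280. Expression was profiled by cDNA microarray relative to control.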

HT-29 [4] = assay: Down regulation of GBP1 gene expression in human HT-29 cells at IC50 after 48 hrs by cDNA microarray technique relative to control; method in brief: as §1
HT-29 [5] = assay: Upregulation of YPEL1 gene expression in human HT-29 cells at IC50 after 48 hrs by cDNA microarray technique relative to control
HT-29 [6] = assay: Down regulation of TCP10 gene expression in human HT-29 cells at IC50 after 48 hrs by cDNA microarray technique relative to control
HT-29 [7] = assay: Down regulation of MOG gene expression in human HT-29 cells at IC50 after 48 hrs by cDNA microarray technique relative to control
MCF7 [8] = assay: Upregulation of FGD3 gene expression in human MCF7 cells at IC50 after 48 hrs by cDNA microarray technique relative to control
HT-29 [9] = assay: Down regulation of AK5 gene expression in human HT-29 cells at IC50 after 48 hrs by cDNA microarray technique relative to control
Method in brief: (§2)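 8 × 10⁶ cells exposed 48 h to compound at its IC50 concentration; total RNA isolated with trizol/chloroform and RNeasy columns including on-column DNase step; RNA quantified by OD 260/280; DMSO-treated cultures as control.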

MCF7 [10] = assay: Upregulation of SPACA3 gene expression in human MCF7 cells at IC50 after 48 hrs by cDNA microarray technique relative to control
MCF7 [11] = assay: Down regulation of DOK5 gene expression in human MCF7 cells at IC50 after 48 hrs by cDNA microarray technique relative to control; method in brief: as §1
MCF7 [12] = assay: Down regulation of ADAMTS3 gene expression in human MCF7 cells at IC50 after 48 hrs by cDNA microarray technique relative to control; method in brief: as §2
MCF7 [13] = assay: Down regulation of GLIPR1 gene expression in human MCF7 cells at IC50 after 48 hrs by cDNA microarray technique relative to control; method in brief: as §1
MCF7 [14] = assay: Down regulation of ZNF189 gene expression in human MCF7 cells at IC50 after 48 hrs by cDNA microarray technique relative to control
MCF7 [15] = assay: Down regulation of DKFZp727G131 gene expression in human MCF7 cells at IC50 after 48 hrs by cDNA microarray technique relative to control; method in brief: as §2
HT-29 [16] = assay: Upregulation of IMP-1 gene expression in human HT-29 cells at IC50 after 48 hrs by cDNA microarray technique relative to control
MCF7 [17] = assay: Down regulation of BDKRB1 gene expression in human MCF7 cells at IC50 after 48 hrs by cDNA microarray technique relative to control; method in brief: as §2
MCF7 [18] = assay: Upregulation of BTBD12 gene expression in human MCF7 cells at IC50 after 48 hrs by cDNA microarray technique relative to control
HT-29 [19] = assay: Down regulation of FLJ32871 gene expression in human HT-29 cells at IC50 after 48 hrs by cDNA microarray technique relative to control; method in brief: as §1
MCF7 [20] = assay: Down regulation of FLJ37562 gene expression in human MCF7 cells at IC50 after 48 hrs by cDNA microarray technique relative to control; method in brief: as §1
HT-29 [21] = assay: Down regulation of ANP32D gene expression in human HT-29 cells at IC50 after 48 hrs by cDNA microarray technique relative to control; method in brief: as §2
HT-29 [22] = assay: Down regulation of PCSK9 gene expression in human HT-29 cells at IC50 after 48 hrs by cDNA microarray technique relative to control
MCF7 [23] = assay: Down regulation of TDGF1 gene expression in human MCF7 cells at IC50 after 48 hrs by cDNA microarray technique relative to control
MCF7 [24] = assay: Down regulation of RHAG gene expression in human MCF7 cells at IC50 after 48 hrs by cDNA microarray technique relative to control
HT-29 [25] = assay: Down regulation of GK001 gene expression in human HT-29 cells at IC50 after 48 hrs by cDNA microarray technique relative to control; method in brief: as §1
MCF7 [26] = assay: Upregulation of MAGEA2B gene expression in human MCF7 cells at IC50 after 48 hrs by cDNA microarray technique relative to control
HT-29 [27] = assay: Down regulation of PRPS1 gene expression in human HT-29 cells at IC50 after 48 hrs by cDNA microarray technique relative to control
HT-29 [28] = assay: Upregulation of CDH15 gene expression in human HT-29 cells at IC50 after 48 hrs by cDNA microarray technique relative to control
MCF7 [29] = assay: Upregulation of AY232284 gene expression in human MCF7 cells at IC50 after 48 hrs by cDNA microarray technique relative to control
HT-29 [30] = assay: Down regulation of GANAB gene expression in human HT-29 cells at IC50 after 48 hrs by cDNA microarray technique relative to control; method in brief: as §1
HT-29 [31] = assay: Down regulation of GBGT1 gene expression in human HT-29 cells at IC50 after 48 hrs by cDNA microarray technique relative to control; method in brief: as §1
HT-29 [32] = assay: Down regulation of MDGA1 gene expression in human HT-29 cells at IC50 after 48 hrs by cDNA microarray technique relative to control
HT-29 [33] = assay: Down regulation of CKLFSF5 gene expression in human HT-29 cells at IC50 after 48 hrs by cDNA microarray technique relative to control; method in brief: as §2
HT-29 [34] = assay: Down regulation of DRD5 gene expression in human HT-29 cells at IC50 after 48 hrs by cDNA microarray technique relative to control; method in brief: as §1
HT-29 [35] = assay: Down regulation of PLCB4 gene expression in human HT-29 cells at IC50 after 48 hrs by cDNA microarray technique relative to control
HT-29 [36] = assay: Down regulation of DKFZp451J0118 gene expression in human HT-29 cells at IC50 after 48 hrs by cDNA microarray technique relative to control; method in brief: as §2
HT-29 [37] = assay: Upregulation of PLOD2 gene expression in human HT-29 cells at IC50 after 48 hrs by cDNA microarray technique relative to control
MCF7 [38] = assay: Down regulation of CNIH3 gene expression in human MCF7 cells at IC50 after 48 hrs by cDNA microarray technique relative to control; method in brief: as §2

COC(CN(c1ccccc1CO)S(=O)(=O)c1ccccc1[N+](=O)[O-])n1cnc2ncnc(Cl)c21 (racemic)
fold change (FC) (MCF7 [1]): -2.45
fold change (FC) (MCF7 [2]): -2.43
fold change (FC) (MCF7 [3]): -2.27
fold change (FC) (HT-29 [4]): -2.47
fold change (FC) (HT-29 [5]): 4.71
fold change (FC) (HT-29 [6]): -2.75
fold change (FC) (HT-29 [7]): -2.65
fold change (FC) (MCF7 [8]): 2.16
fold change (FC) (HT-29 [9]): -3.52
fold change (FC) (MCF7 [10]): 2.21
fold change (FC) (MCF7 [11]): -2.11
fold change (FC) (MCF7 [12]): -2.06
fold change (FC) (MCF7 [13]): -2.12
fold change (FC) (MCF7 [14]): -2.17
fold change (FC) (MCF7 [15]): -2.03
fold change (FC) (HT-29 [16]): 2.88
fold change (FC) (MCF7 [17]): -2.48
fold change (FC) (MCF7 [18]): 3.24
fold change (FC) (HT-29 [19]): -2.51
fold change (FC) (MCF7 [20]): -2.08

O=C(OCC1c2ccccc2-c2ccccc21)N1CC(n2cnc3c(Cl)ncnc32)OCc2ccccc21 (racemic)
fold change (FC) (HT-29 [21]): -2.8
fold change (FC) (HT-29 [22]): -2.32
fold change (FC) (MCF7 [23]): -3
fold change (FC) (MCF7 [24]): -6.26
fold change (FC) (HT-29 [25]): -2.03
fold change (FC) (MCF7 [26]): 2.53
fold change (FC) (HT-29 [27]): -2.68
fold change (FC) (HT-29 [28]): 2.06
fold change (FC) (MCF7 [29]): 3.98
fold change (FC) (HT-29 [30]): -2.04
fold change (FC) (HT-29 [31]): -2.07
fold change (FC) (HT-29 [32]): -3.92
fold change (FC) (HT-29 [33]): -2.19
fold change (FC) (HT-29 [34]): -2.3
fold change (FC) (HT-29 [35]): -2.11
fold change (FC) (HT-29 [36]): -2.03
fold change (FC) (HT-29 [37]): 2.76
fold change (FC) (MCF7 [38]): -3.32
